According to article PMC11127568 (ACS infectious diseases, 2024):
Like-named read-outs stand apart in the source and are kept apart here.

Assays:
[1] = tested on: human cell lines (HeLa, HepG2, HEK, and HCT116); assay: Drug cytotoxicity evaluation; type: cell-based; conditions: 48 h, read-out: IC50 Human cell lines
[2] = tested on: B. duncani; assay: microbe, parasite or virus in culture; type: cell-based, Babesia duncani (WA1); conditions: read-out: IC50 B. duncani
[3] = tested on: B. duncani; assay: In vitro drug-drug interaction with atovaquone by isobologram analysis; type: cell-based, Babesia duncani; conditions: combination with atovaquone; for Mode of Interaction: isobologram analysis
Summary of the method: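 B. duncani WA1 grown in A+ human RBCs, DMEM/F12, 5% hematocrit. […] SYBR Green I lysis read-out (ex 497/em 520 nm). FIC50 = IC50 in combination/IC50 alone, summed; ΣFIC50 <0.8 synergy, 0.8–<1.4 additive, ≥1.4 antagonism. ≥2 independent experiments, triplicates.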

[4] = tested on: B. duncani; assay: In vivo efficacy in B. duncani lethal infection model in C3H/HeJ mice; set-up: species or system mouse (C3H/HeJ); conditions: for Survival after monotherapy: lethal B. duncani infection, 10 mg/kg oral daily DPI 3 to 7
Summary of the method: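 Female C3H/HeJ mice (6 weeks, 5 per group) were infected intravenously with 1×10³ B. duncani WA1-infected RBCs. Oral gavage was given daily on DPI 3–7 with 100 μl PEG 400 vehicle or test compound at 10 mg/kg. Parasitemia came from Giemsa-stained thin blood smears, with at least 3000 RBCs counted, followed to DPI 84. Survival by Kaplan-Meier.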

[5] = tested on: B. microti; assay: In vivo efficacy in B. microti chronic infection model in CB.17/SCID mice; set-up: species or system mouse (CB.17/SCID); conditions: SCID mice, 10 mg/kg oral
[6] = B. duncani, 10 mg/kg oral DPI 3 to 7

SMILES | Mode of Interaction [3] | IC50 [2] [nM] | Survival after monotherapy [4] | other results
O=C1C(O)=C([C@H]2CC[C@H](c3ccc(Cl)cc3)CC2)C(=O)c2ccccc21 [Atovaquone, reference compound] | – | – | – | IC50 [1]: 5000 nM; IC50 ([2]; Babesia duncani, Erythrocyte, in Homo sapiens, 62 h): 72 ± 6 nM
COc1cc2[nH]c(C)c(-c3ccc(-c4ccc(OC(F)(F)F)cc4)cc3)c(=O)c2cc1Cl [ELQ-596] | additive (0.8 ≤ ΣFIC50 < 1.4 = additive) | 32 ± 4.9 | – | –
CCOC(=O)OCOc1c(-c2ccc(-c3ccc(OC(F)(F)F)cc3)cc2)c(C)nc2cc(OC)c(Cl)cc12 [ELQ-598] | additive (0.8 ≤ ΣFIC50 < 1.4 = additive) | 37 ± 2.2 | survival of these mice for the duration of study | Parasites on Giemsa-stained thin-blood smears on monitoring until DPI 84 [4, 6]: no parasites could be detected
COc1cc2[nH]c(C)c(-c3ccc(-c4ccc(OC(F)(F)F)cc4)cc3)c(=O)c2cc1F [ELQ-650] | additive (0.8 ≤ ΣFIC50 < 1.4 = additive) | 22 ± 4.9 | – | –
CCOC(=O)OCOc1c(-c2ccc(-c3ccc(OC(F)(F)F)cc3)cc2)c(C)nc2cc(OC)c(F)cc12 [ELQ-672] | synergistic | 57 ± 18 | animals ultimately succumbing to infection | Mean FIC value (Σ FIC50) ([3]; B. duncani in human red blood cells, fixed ratio method): 0.5; Day parasites emerged [4, 6]: 16 DPI; Parasitemia at DPI 19 [4, 6]: 8%; Day parasites emerged ([5]; vehicle DPI 17): 21 DPI; Day peak parasitemia reached ([5]; vehicle DPI 21): 31 DPI
